This is an account of results in ChEMBL document CHEMBL1134373, “A potent, nonpeptidyl 1H-quinolone antagonist for the gonadotropin-releasing hormone receptor” (J Med Chem, 2001).

Series [1] addresses T1, Gonadotropin-releasing hormone receptor (Rattus norvegicus, UniProt P30969).
T1 sequence (P30969 whole entry): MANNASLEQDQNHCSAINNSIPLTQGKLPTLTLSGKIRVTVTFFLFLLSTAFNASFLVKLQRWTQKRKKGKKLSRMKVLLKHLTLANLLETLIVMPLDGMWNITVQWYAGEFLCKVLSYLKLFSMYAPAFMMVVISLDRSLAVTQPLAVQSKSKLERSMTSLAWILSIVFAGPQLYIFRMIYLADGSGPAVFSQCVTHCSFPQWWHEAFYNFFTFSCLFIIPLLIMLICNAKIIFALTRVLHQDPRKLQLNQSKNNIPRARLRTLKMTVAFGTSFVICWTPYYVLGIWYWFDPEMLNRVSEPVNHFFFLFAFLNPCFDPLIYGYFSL
Description: Functional antagonism at GnRH receptor in rat (PI turnover).

The target in series [2] is T2, Gonadotropin-releasing hormone receptor (Homo sapiens, UniProt P30968).
T2 sequence (P30968 whole entry): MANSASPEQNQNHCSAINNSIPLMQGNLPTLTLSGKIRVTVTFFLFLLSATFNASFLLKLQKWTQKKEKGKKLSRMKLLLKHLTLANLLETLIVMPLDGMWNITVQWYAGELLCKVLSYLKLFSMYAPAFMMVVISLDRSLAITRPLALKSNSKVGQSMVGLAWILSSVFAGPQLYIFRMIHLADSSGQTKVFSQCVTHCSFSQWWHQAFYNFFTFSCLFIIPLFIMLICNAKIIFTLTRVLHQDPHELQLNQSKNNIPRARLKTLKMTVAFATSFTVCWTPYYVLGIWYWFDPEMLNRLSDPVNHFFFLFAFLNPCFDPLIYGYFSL
Description: Functional antagonism at the human GnRH receptor (PI turnover). The procedure, abridged:
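CHO cells stably expressing human GnRH receptor were labelled 48 h with 1 μCi [3H]inositol in inositol-free F12 with 10% dialyzed FBS. After washing with PBS containing 10 mM LiCl, cells were preincubated with graded compound for 2 h at 37 °C. 0.5 nM GnRH was then added for 60 min, followed by formic acid lysis. IC50 is inhibition of GnRH-stimulated PI hydrolysis.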

Series [3] in a line: Plasma clearance was determined fter intravenous administration of a dose of 0.5 mg/kg. In kind it is ADME, organism-based. Also on record: dose 0.5 mg/kg, route intravenous. The following applies: read-out: ClP. Summed up:
(§1)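 Male rhesus monkeys received a single iv dose in ethanol/PEG400/saline (10/40/50, v/v/v) via the brachiocephalic vein. Femoral vein blood was drawn at 5, 15, 30 min and 1, 2, 4, 6, 8, 24 h. Plasma was extracted with ethyl acetate and assayed by LC/MS/MS against an internal standard (LOQ 2.0 ng/mL). AUC came from linear/log trapezoidal rule with extrapolation by Ct/λ; t1/2 = 0.693/λ; Clp = dose/AUC(0-∞).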

The target of series [4] is T1, Gonadotropin-releasing hormone receptor. Description: In vitro inhibition of binding to GnRH receptor in rat. Summed up: (§2)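 Crude membranes came from rat pituitary (rat) or from CHO-K1 cells stably expressing human GnRH receptor (human). Competition was run against [125I-Tyr5]buserelin (1000 Ci/mmol) in 50 mM Tris-HCl pH 7.5 with 2 mM MgCl2 and 0.1% BSA. IC50 is the concentration giving 50% inhibition of specific binding.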

Series [5] deals with T2, Gonadotropin-releasing hormone receptor. The experiment in a line: In vitro inhibition of binding to GnRH receptor in human. Summed up:
as §2

Series [6] is described as follows: Half life period was determined after intravenous administration of 3 mg/kg. The format is ADME, organism-based. Also noted: dose 3 mg/kg, route intravenous. To be noted: in vivo. Summed up:
as §1

The nature of series [7]: Half life period was determined after intravenous administration of 0.5 mg/kg. The format is ADME, organism-based. Also noted: dose 0.5 mg/kg, route intravenous. To be noted: in vivo. Summed up:
as §1

Series [8] can be described thus: Area under curve was determined after intravenous administration of a dose of 0.5 mg/kg. The format is ADME, organism-based. Also noted: dose 0.5 mg/kg, route intravenous. The following applies: in vivo. Summed up: as §1
A short description of series [9]: Plasma clearance was determined fter intravenous administration of a dose of 3 mg/kg. The format is ADME, organism-based. To be noted: read-out: ClP. Also noted: dose 3 mg/kg, route intravenous. Summed up: as §1
The nature of series [10]: Area under curve was determined after intravenous administration of a dose of 3 mg/kg. In kind it is ADME, organism-based. Also on record: dose 3 mg/kg, route intravenous. The following applies: in vivo. The procedure, abridged: as §1

Regarding `Cc1cc(-c2c(OCC[C@@H]3CCN3)c3cc(C(=O)Nc4ccncn4)c(Cl)cc3[nH]c2=O)cc(C)c1C`, the half-inhibitory concentration (IC50) worked out at 81 nM in series [1], 1 nM in series [2], 4 nM in [4] and 0.44 nM in [5]. Besides, the clearance in series [3] came out at 30 mL/min/kg; in series [9], 33 mL/min/kg. Besides, the half-life was 5 h in series [6] and 9.5 h in series [7]. Further, the area under the curve (AUC) came out at 303 ng·h/mL in series [8] and 1320 ng·h/mL in series [10].
